Tests used:
[1] = In vitro cytotoxic activity against human SK-LMS-1 cancer cell lines after 3 days of culture; assay type: functional
Procedure, shortened: (§1)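 MTT overall-growth panel across 57 human cancer lines. Cells were plated for 24 h at 10 000–40 000 cells/mL, depending on cell type. Drugs were given at nine concentrations, 10^-9 to 10^-5 M in semilog steps, for 3 days. Absorbance was read at 570 nm with a 630 nm reference, in sextuplicate. Surviving cells are expressed as % of untreated control (100%).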

ZR-75-1 = assay: In vitro cytotoxic activity against human ZR-75-1 cancer cell lines after 3 days of culture; assay type: functional
Procedure, shortened: (§2)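 Human cancer cell lines, seeded 10 000–40 000 cells/mL and plated for 24 h, then exposed 72 h to nine drug concentrations from 10^-9 to 10^-5 M in semilog steps. Overall growth read by MTT reduction to formazan, absorbance at 570 nm (reference 630 nm). Sextuplicate wells; IC50 is the concentration reducing overall growth by 50% versus untreated control.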

LNCaP = assay: In vitro cytotoxic activity against human LNCaP cancer cell lines after 3 days of culture; assay type: functional; procedure, shortened: as §1
[2] = In vitro cytotoxic activity against human SCC-9 cancer cell lines after 3 days of culture; assay type: functional; procedure, shortened: as §1
PANC-1 = assay: In vitro cytotoxic activity against human Panc-1 cancer cell lines after 3 days of culture; assay type: functional; procedure, shortened: as §1
[3] = In vitro cytotoxic activity against human Hs 683 cancer cell lines after 3 days of culture; Activity expressed as log IC50; assay type: functional
Procedure, shortened: (§3)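 Adherent human cancer cell lines seeded at 10 000 to 40 000 cells/mL (depending on cell type) and left 24 h before treatment. Nine concentrations, 10^-9 to 10^-5 M in semilog steps, for 72 h. Growth measured by MTT reduction to formazan, absorbance 570 nm (reference 630 nm). Sextuplicate wells. IC50 is the concentration giving 50% lower overall growth than control.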

A-427 = assay: In vitro cytotoxic activity against human A427 cancer cell lines after 3 days of culture; assay type: functional; procedure, shortened: as §1
[4] = In vitro cytotoxic activity against human SK-UT-1B cancer cell lines after 3 days of culture; assay type: functional; procedure, shortened: as §2
[5] = In vitro cytotoxic activity against human HT144 cancer cell lines after 3 days of culture; assay type: functional; procedure, shortened: as §1
PC-3 = assay: In vitro cytotoxic activity against human PC-3 cancer cell lines after 3 days of culture; assay type: functional; procedure, shortened: as §1
WiDr = assay: In vitro cytotoxic activity against human WiDr cancer cell lines after 3 days of culture; assay type: functional; procedure, shortened: as §2
BT-20 = assay: In vitro cytotoxic activity against human BT-20 cancer cell lines after 3 days of culture; assay type: functional; procedure, shortened: as §1
[6] = In vitro cytotoxic activity against human Capan-2 cancer cell lines after 3 days of culture; assay type: functional; procedure, shortened: as §1
[7] = In vitro cytotoxic activity against human Su.86.86 cancer cell lines after 3 days of culture; assay type: functional; procedure, shortened: as §2
H4 = assay: In vitro cytotoxic activity against human H4 cancer cell lines after 3 days of culture; Activity expressed as log IC50; assay type: functional; procedure, shortened: as §3
DU-145 = assay: In vitro cytotoxic activity against human DU145 cancer cell lines after 3 days of culture; assay type: functional; procedure, shortened: as §1
A498 = assay: In vitro cytotoxic activity against human A-498 cancer cell lines after 3 days of culture; assay type: functional; procedure, shortened: as §1
U-87 MG = assay: In vitro cytotoxic activity against human U87MG cancer cell lines after 3 days of culture; assay type: functional, U-87MG ATCC; procedure, shortened: as §2
FaDu = assay: In vitro cytotoxic activity against human FaDu cancer cell lines after 3 days of culture; assay type: functional; procedure, shortened: as §1
786-0 = assay: In vitro cytotoxic activity against human 786-O cancer cell lines after 3 days of culture; assay type: functional; procedure, shortened: as §1
MIA PaCa-2 = assay: In vitro cytotoxic activity against human MiaPaca-2 cancer cell lines after 3 days of culture; assay type: functional; procedure, shortened: as §1
BXPC-3 = assay: In vitro cytotoxic activity against human BxPC-3 cancer cell lines after 3 days of culture; assay type: functional; procedure, shortened: as §1
HCT-15 = assay: In vitro cytotoxic activity against human HCT-15 cancer cell lines after 3 days of culture; assay type: functional; procedure, shortened: as §1
A204 = assay: In vitro cytotoxic activity against human A204 cancer cell lines after 3 days of culture; assay type: functional; procedure, shortened: as §1
Hs-578T = assay: In vitro cytotoxic activity against human Hs 578.T cancer cell lines after 3 days of culture; assay type: functional; procedure, shortened: as §1
LoVo = assay: In vitro cytotoxic activity against human LoVo cancer cell lines after 3 days of culture; assay type: functional; procedure, shortened: as §1
[8] = In vitro cytotoxic activity against human Hs 729 cancer cell lines after 3 days of culture; assay type: functional; procedure, shortened: as §1
[9] = In vitro cytotoxic activity against human Detroit 562 cancer cell lines after 3 days of culture; assay type: functional; procedure, shortened: as §1
[10] = In vitro cytotoxic activity against human AL-12T cancer cell lines after 3 days of culture; assay type: functional; procedure, shortened: as §1
T47D = assay: In vitro cytotoxic activity against human T-47D cancer cell lines after 3 days of culture; assay type: functional; procedure, shortened: as §2
[11] = In vitro cytotoxic activity against human MCF7HTB-22 cancer cell lines after 3 days of culture; assay type: functional; procedure, shortened: as §1
A549 = assay: In vitro cytotoxic activity against human A549 cancer cell lines after 3 days of culture; assay type: functional; procedure, shortened: as §1
[12] = In vitro cytotoxic activity against human 769-P cancer cell lines after 3 days of culture; assay type: functional; procedure, shortened: as §1
T-24 = assay: In vitro cytotoxic activity against human T24 cancer cell lines after 3 days of culture; assay type: functional; procedure, shortened: as §2
[13] = In vitro cytotoxic activity against human […] cancer cell lines after 3 days of culture; assay type: functional; procedure, shortened: as §1
[14] = In vitro cytotoxic activity against human SW1783 cancer cell lines after 3 days of culture; Activity expressed as log IC50; assay type: functional; procedure, shortened: as §3
Malme-3M = assay: In vitro cytotoxic activity against human MALME-3M cancer cell lines after 3 days of culture; assay type: functional; procedure, shortened: as §1
ACHN = assay: In vitro cytotoxic activity against human ACHN cancer cell lines after 3 days of culture; assay type: functional; procedure, shortened: as §1
[15] = In vitro cytotoxic activity against human C32 cancer cell lines after 3 days of culture; assay type: functional; procedure, shortened: as §1
T98G = assay: In vitro cytotoxic activity against human T98G cancer cell lines after 3 days of culture; assay type: functional; procedure, shortened: as §2
HT-1080 = assay: In vitro cytotoxic activity against human HT1080 cancer cell lines after 3 days of culture; assay type: functional; procedure, shortened: as §1
HT1197 = assay: In vitro cytotoxic activity against human HT1197 cancer cell lines after 3 days of culture; assay type: functional; procedure, shortened: as §1
MES-SA = assay: In vitro cytotoxic activity against human MES-SA cancer cell lines after 3 days of culture; assay type: functional; procedure, shortened: as §1
CFPAC-1 = assay: In vitro cytotoxic activity against human CFPAC-1 cancer cell lines after 3 days of culture; Activity expressed as log IC50; assay type: functional; procedure, shortened: as §3
[16] = In vitro cytotoxic activity against human SW948 cancer cell lines after 3 days of culture; assay type: functional; procedure, shortened: as §2
[17] = In vitro cytotoxic activity against human G361 cancer cell lines after 3 days of culture; assay type: functional; procedure, shortened: as §1
HT-29 = assay: In vitro cytotoxic activity against human HT-29 cancer cell lines after 3 days of culture; assay type: functional; procedure, shortened: as §1
[18] = In vitro cytotoxic activity against human SW1088 cancer cell lines after 3 days of culture; Activity expressed as log IC50; assay type: functional; procedure, shortened: as §3
U373 MG = assay: In vitro cytotoxic activity against human U-373MG cancer cell lines after 3 days of culture; assay type: functional, U-373MG ATCC; procedure, shortened: as §2
[19] = In vitro cytotoxic activity against human Hs 766.T cancer cell lines after 3 days of culture; Activity expressed as log IC50; assay type: functional; procedure, shortened: as §3
MDA-MB-231 = assay: In vitro cytotoxic activity against human MDA-MB-231 cancer cell lines after 3 days of culture; assay type: functional; procedure, shortened: as §1
SK-MEL-28 = assay: In vitro cytotoxic activity against human SKMEL-28 cancer cell lines after 3 days of culture; assay type: functional; procedure, shortened: as §2
DLD-1 = assay: In vitro cytotoxic activity against human DLD-1 cancer cell lines after 3 days of culture; assay type: functional; procedure, shortened: as §1
[20] = In vitro cytotoxic activity against human Hs 174.T cancer cell lines after 3 days of culture; assay type: functional; procedure, shortened: as §1
CAKI-2 = assay: In vitro cytotoxic activity against human CAKI-2 cancer cell lines after 3 days of culture; assay type: functional; procedure, shortened: as §1

CCc1c2c(nc3ccc(O)cc13)-c1cc3c(c(=O)n1C2)COC(=O)[C@]3(O)CC [7-ETHYL-10-HYDROXYCAMPTOTHECIN]
Log IC50 [1]: -6.4
Log IC50 (ZR-75-1): -7.4
Log IC50 (LNCaP): -5.5
Log IC50 [2]: -6.1
Log IC50 (PANC-1): -5.1
Log IC50 [3]: -7
Log IC50 (A-427): -9
Log IC50 [4]: -9
Log IC50 [5]: -7.6
Log IC50 (PC-3): -6.7
Log IC50 (WiDr): -6.6
Log IC50 (BT-20): -6.5
Log IC50 [6]: -6.3
Log IC50 [7]: -6.5
Log IC50 (H4): -6.5
Log IC50 (DU-145): -9
Log IC50 (A498): -6.9
Log IC50 (U-87 MG): -8.1
Log IC50 (FaDu): -8.9
Log IC50 (786-0): -8.3
Log IC50 (MIA PaCa-2): -6.6
Log IC50 (BXPC-3): -7.1
Log IC50 (HCT-15): -7.1
Log IC50 (A204): -7.7
Log IC50 (Hs-578T): -6.3
Log IC50 (LoVo): -6.4
Log IC50 [8]: -7.3
Log IC50 [9]: -8
Log IC50 [10]: -6.1
Log IC50 (T47D): -7.3
Log IC50 [11]: -7.5
Log IC50 (A549): -7.4
Log IC50 [12]: -7.9
Log IC50 (T-24): -8.2
Log IC50 [13]: -9
Log IC50 [14]: -7.3
Log IC50 (Malme-3M): -5.2
Log IC50 (ACHN): -8.3
Log IC50 [15]: -8.7
Log IC50 (T98G): -7.3
Log IC50 (HT-1080): -7.3
Log IC50 (HT1197): -5
Log IC50 (MES-SA): -7.1
Log IC50 (CFPAC-1): -8.3
Log IC50 [16]: -7.7
Log IC50 [17]: -5.6
Log IC50 (HT-29): -7.5
Log IC50 [18]: -5.4
Log IC50 (U373 MG): -9
Log IC50 [19]: -5.6
Log IC50 (MDA-MB-231): -5.3
Log IC50 (SK-MEL-28): -7.3
Log IC50 (DLD-1): -6.8
Log IC50 [20]: -6.9
Log IC50 (CAKI-2): -5.3

Source: ChEMBL document CHEMBL1144441, “Identification of a novel cardenolide (2''-oxovoruscharin) from Calotropis procera and the hemisynthesis of novel derivatives displaying potent in vitro antitumor activities and high in vivo tolerance: structure-activity relationship analyses” (J Med Chem, 2005)
